Experimental data: ChEMBL document CHEMBL4725242, “Discovery of GS-9688 (Selgantolimod) as a Potent and Selective Oral Toll-Like Receptor 8 Agonist for the Treatment of Chronic Hepatitis B” (J Med Chem, 2020)
Calls of active or inactive are those of the source.

How the values were obtained:
[1] = target: T1, Nucleotide-binding oligomerization domain-containing protein 1 (Homo sapiens) (UniProt Q9Y239); assay: Agonist activity at human NOD1 expressed in HEK293 cells assessed as increase in NF-kappaB activation up to 10 uM incubated for 24 hrs by quanti-blue SEAP reporter gene assay; assay type: cell-based; conditions: dose microM <=10, time 24.0 hrs
T1 sequence (whole entry): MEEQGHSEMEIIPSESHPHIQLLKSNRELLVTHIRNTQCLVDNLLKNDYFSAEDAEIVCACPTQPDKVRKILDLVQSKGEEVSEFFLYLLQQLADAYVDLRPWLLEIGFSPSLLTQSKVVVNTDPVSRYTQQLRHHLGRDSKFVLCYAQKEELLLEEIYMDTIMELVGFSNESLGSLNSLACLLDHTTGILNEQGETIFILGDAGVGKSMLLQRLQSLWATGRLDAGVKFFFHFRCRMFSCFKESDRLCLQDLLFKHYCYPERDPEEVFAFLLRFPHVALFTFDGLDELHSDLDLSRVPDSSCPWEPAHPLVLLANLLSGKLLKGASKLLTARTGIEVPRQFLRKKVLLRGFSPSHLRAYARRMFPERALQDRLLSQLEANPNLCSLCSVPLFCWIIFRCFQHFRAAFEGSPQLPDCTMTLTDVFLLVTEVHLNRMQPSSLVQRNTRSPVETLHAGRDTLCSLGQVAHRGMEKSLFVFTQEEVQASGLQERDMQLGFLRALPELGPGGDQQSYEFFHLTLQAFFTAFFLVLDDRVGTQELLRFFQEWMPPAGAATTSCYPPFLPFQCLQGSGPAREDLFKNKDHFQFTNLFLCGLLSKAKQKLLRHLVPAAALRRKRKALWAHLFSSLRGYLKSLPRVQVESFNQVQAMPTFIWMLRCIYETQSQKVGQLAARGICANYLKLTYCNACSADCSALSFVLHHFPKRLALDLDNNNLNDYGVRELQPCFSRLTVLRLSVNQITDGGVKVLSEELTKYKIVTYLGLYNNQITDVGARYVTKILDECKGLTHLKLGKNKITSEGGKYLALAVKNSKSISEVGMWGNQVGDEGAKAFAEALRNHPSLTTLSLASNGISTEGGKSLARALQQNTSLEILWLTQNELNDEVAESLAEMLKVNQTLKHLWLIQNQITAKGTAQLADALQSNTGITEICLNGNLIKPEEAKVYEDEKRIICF
In short: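 HEK293 cells stably expressing individual human TLRs or other innate immune receptors, used as reporter gene assays. Minimum effective concentration defined as the level giving a 3-fold rise over background.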

[2] = Clearance in Sprague-Dawley rat at 1 mg/kg, iv administered as 30 mins infusion by HPLC-MS analysis; assay type: ADME, organism-based; conditions: in vivo
In short: (§1)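 30-min intravenous infusion: Sprague Dawley rats 1 mg/kg, beagle dogs 0.25 mg/kg, cynomolgus monkeys 0.1 mg/kg; n = 3 per species, reported as mean ± SD.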

[3] = Drug absorption in Beagle dog at 0.5 mg/kg, po administered via gavage by HPLC-MS analysis; assay type: ADME, organism-based, Canis lupus familiaris; conditions: in vivo, read-out: Drug absorption
In short: (§2)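 Oral dosing in 2% ethanol/40% PEG 300/58% 0.01N HCl: Sprague Dawley rats 5 mg/kg, beagle dogs 0.5 mg/kg, cynomolgus monkeys 3 mg/kg.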

[4] = Clearance in human hepatic microsomes at 2 uM measured up to 60 mins in presence of NADPH generating system by LC-MS/MS analysis; assay type: ADME, Microsome; conditions: liver microsomes
[5] = AUC (infinity) in cynomolgus monkey at 3 mg/kg, po administered via gavage by HPLC-MS analysis; assay type: ADME, organism-based, Macaca fascicularis; design: route oral, time infinity, dose 3 mg/kg; conditions: in vivo; in short: as §2
[6] = test system: Probable ATP-dependent RNA helicase DDX58 (Homo sapiens); assay: Agonist activity at human RIG1 expressed in HEK293 cells assessed as induction of IFN-inducible ISG54 promoter activity up to 10 uM after overnight incubation by secreted lucia luciferase reporter gene assay; conditions: dose microM <=10
[7] = Cytotoxicity against human MT4 cells assessed as reduction in cell viability measured after 4 to 5 days by celltiter-glo assay; assay type: cell-based; conditions: time 4-5 day
[8] = Half life in Beagle dog at 0.25 mg/kg, iv administered as 30 mins infusion by HPLC-MS analysis; assay type: ADME, organism-based, Canis lupus familiaris; conditions: in vivo; in short: as §1
Toll-like receptor 8 = target: T2, Toll-like receptor 8 (Homo sapiens, UniProt Q9NR97); assay: Agonist activity at TLR8 in human cryopreserved PBMC assessed as induction of IL-12p40 production measured after 24 hrs
T2 sequence (Q9NR97 whole entry): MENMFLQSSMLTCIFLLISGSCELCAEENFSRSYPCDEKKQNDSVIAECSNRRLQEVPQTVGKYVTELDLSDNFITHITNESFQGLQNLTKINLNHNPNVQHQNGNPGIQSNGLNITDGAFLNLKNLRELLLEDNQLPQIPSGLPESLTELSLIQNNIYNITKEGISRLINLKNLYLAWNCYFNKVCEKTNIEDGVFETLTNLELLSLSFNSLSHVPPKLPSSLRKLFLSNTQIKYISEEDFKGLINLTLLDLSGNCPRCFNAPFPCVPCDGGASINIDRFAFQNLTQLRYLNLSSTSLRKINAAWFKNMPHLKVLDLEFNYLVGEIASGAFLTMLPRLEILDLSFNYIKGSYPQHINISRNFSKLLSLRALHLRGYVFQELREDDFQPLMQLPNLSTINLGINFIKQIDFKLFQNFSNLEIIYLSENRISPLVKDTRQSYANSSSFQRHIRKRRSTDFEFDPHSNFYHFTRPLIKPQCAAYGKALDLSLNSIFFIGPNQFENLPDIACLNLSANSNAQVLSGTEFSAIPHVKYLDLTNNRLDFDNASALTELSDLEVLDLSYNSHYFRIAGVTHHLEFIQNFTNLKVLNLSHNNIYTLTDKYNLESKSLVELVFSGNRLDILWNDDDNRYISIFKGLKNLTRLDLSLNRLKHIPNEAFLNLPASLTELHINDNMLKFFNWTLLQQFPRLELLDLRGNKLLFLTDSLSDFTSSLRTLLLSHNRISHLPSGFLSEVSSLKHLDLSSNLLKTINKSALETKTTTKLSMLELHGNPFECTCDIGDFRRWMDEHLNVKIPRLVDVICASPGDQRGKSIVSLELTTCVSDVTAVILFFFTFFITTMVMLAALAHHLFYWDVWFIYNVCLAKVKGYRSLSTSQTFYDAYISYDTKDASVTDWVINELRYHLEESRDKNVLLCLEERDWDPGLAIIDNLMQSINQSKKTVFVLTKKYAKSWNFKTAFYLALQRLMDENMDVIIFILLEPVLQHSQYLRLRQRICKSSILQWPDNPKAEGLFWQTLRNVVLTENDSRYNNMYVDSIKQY

For `CCCC[C@](C)(CO)Nc1nc(N)nc2cc(F)cnc12` [SELGANTOLIMOD], the Activity [1] was “inactive”, the clearance [2] was 30 mL/min/kg and the Fa [3] was 28%. For the same molecule, the CLhep predicted at 2 µM [4] was 16.7 mL/min/kg, the AUC(0-inf) [5] was 4.7 nM·h and the Activity [6] was “inactive”. It also gave a CC50 [7] of 17 µM, a half-life [8] of 1.32 h and an EC50 (Toll-like receptor 8) of 0.22 µM.
